# Screening results deposited in PubChem by The Scripps Research Institute Molecular Screening Center.
# Hits are enriched below; roughly 1.9% of the tested compounds scored in any of these assays.
# M4 PAM: potentiates acetylcholine response at human M4 receptor; AID 624126; activation, % at 3 µM; actives 0.4% (n = 360,000); CHO-K1 hM4/Gqi5, Fluo-8 calcium fluorescence, ACh EC20; 0% = ACh EC20, 100% = maximal ACh;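 active means activation above its plate's cutoff, the mean activation of sample wells plus 3 SD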
# M5 antag: antagonists of human muscarinic M5 receptor (CHRM5). inhibition, % at 3 µM. CHO-hM5 cells, Fluo-8 calcium fluorescence, ACh EC80. actives 0.59% (n = 360,000);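 active means inhibition above a per-plate cutoff, the mean of that plate's test compounds plus 3 SD, cut at about 27% in these data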;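 further: 0% = acetylcholine EC80 with DMSO and 100% = DMSO without agonist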
# Target sequence (P08912 whole entry, looked up): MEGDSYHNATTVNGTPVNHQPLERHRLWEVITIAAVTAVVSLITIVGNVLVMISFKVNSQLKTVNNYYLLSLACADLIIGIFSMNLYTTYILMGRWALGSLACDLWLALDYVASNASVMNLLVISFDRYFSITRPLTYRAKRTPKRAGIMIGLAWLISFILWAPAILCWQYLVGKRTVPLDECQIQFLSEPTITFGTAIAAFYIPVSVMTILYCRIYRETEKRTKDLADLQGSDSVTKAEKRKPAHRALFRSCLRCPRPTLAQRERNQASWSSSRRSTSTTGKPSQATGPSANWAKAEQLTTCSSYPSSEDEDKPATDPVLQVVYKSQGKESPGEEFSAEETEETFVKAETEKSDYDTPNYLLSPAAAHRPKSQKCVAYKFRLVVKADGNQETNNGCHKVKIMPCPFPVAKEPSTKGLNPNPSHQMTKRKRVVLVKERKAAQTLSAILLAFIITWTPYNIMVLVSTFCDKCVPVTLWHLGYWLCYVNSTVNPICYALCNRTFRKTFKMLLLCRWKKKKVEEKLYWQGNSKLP
# CHRM5 PAM: potentiates acetylcholine response at human M5 receptor | P08912 | CHO-K1 hM5, Fluo-8 calcium, ACh EC20 PAM; 0% = ACh EC20, 100% = ACh EC100 | activation, % at 3 µM | actives 0.3% (n = 360,000) | AID 624038;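 active means activation above the run cutoff, the mean activation of all test compounds plus 3 SD, cut at about 18% in these data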
#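 Assay system: CHO-K1 hM5 cells. Also added: acetylcholine at EC20 concentration, added after compound. Dosing: 3 µM, single dose. Times: compound preincubation 140 s before EC20 acetylcholine addition. Signal: Fluo-8 calcium fluorescence. Measure: % activation relative to EC20 and EC100 ACh responses. Repeats: singlicate, one well per test compound.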
# M5 ag: CHRM5 agonism in calcium assay; CHO-K1 hM5 cells, Fluo-8 calcium fluorescence; 0% DMSO wells, 100% maximal acetylcholine response; activation, % at 3 µM; actives 0.19% (n = 360,000); AID 624037;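 active means activation above the run's mean over test compounds plus 3 SD, cut at about 23% in these data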;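 further: signal is peak over basal fluorescence ratio across the kinetic read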
# CHRM4 agonist: agonists of human muscarinic M4 receptor (CHRM4). P08173. CHO-K1 hM4/Gqi5, Fluo-8 calcium fluorescence; vehicle 0%, full acetylcholine response 100%. activation, % at 3 µM. actives 0.14% (n = 360,000). AID 624127;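 active means activation above the run mean over all test wells plus 3 SD, cut at about 32% in these data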;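 further: peak over basal fluorescence ratio per well then scaled between controls; 0% = DMSO wells and 100% = acetylcholine at EC100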
# CHRM4 antagonist: antagonists of human muscarinic M4 receptor (CHRM4); CHO-hM4 cells, ACh EC80, Fluo-8 calcium fluorescence; actives 0.73% (n = 360,000); inhibition, % at 3 µM; AID 624125;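 active means inhibition above its plate's cutoff, the mean inhibition of sample wells plus 3 SD, cut at about 27% in these data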;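 further: 0% = acetylcholine EC80 with DMSO and 100% = DMSO without agonist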
# An asterisk follows results filed as active; ! = not confirmed by another sample.
SMILES,M4 PAM,M5 antag,CHRM5 PAM,M5 ag,CHRM4 agonist,CHRM4 antagonist
COC(=O)CSc1ccc(S(=O)(=O)N2CCC(C)CC2)cc1[N+](=O)[O-],25*,-2,13,-3,1,-11
O=C1c2ccccc2C(=O)C1(CO)c1ccc(OC(F)F)cc1,0,-6,7,-1,1,6
NS(=O)(=O)c1cccc(NC(=O)c2cc(-c3cccs3)nc3ccccc23)c1,-22,13,-13,0,13,30*
CCCCOc1ccc(C(O)(CCN2CCOCC2)c2ccccc2)cc1 (stereo not drawn),0,5,-5,-6,3,-8
CC(C)[C@@H](C(=O)N[C@@H](C(=O)O)c1ccccc1)N1C(=O)N2CCc3c([nH]c4ccccc34)[C@@]2(C)C1=O,13,1,4,0,0,-7
CN(C)c1ccc(C(=O)OCC(=O)NC2CCCCC2)cc1,1,-15,35*,1,2,-16
O=C(/C=C/c1cccc(O)c1)c1cccnc1,-10,8,-1,3,3,11
CCOc1ccc(NC(=O)Cn2nc(C(N)=O)c3ccccc3c2=O)cc1S(=O)(=O)N1CCCC1,23*,10,2,-2,0,-17
O=C(Nc1ccc(F)cc1)C1CCCN(S(=O)(=O)c2cccc3nonc23)C1 (stereo not drawn),3,5,1,-1,3,-18
Cc1cc(C(=O)N/N=C2/CC(C)CC(C)(C)C2)c(C)o1 (stereo not drawn),26*,-9,-4,-1,0,-4
CCN(CC)CCN1C(=O)C(=O)/C(=C(/O)c2c(C)[nH]c(C(=O)OC)c2C)C1c1ccc(OC)cc1 (stereo not drawn),2,3,-2,-1,0,3
Cn1cc(CNC(=O)C2CCC(=O)N(Cc3ccccc3F)C2)cn1 (stereo not drawn),20*,-9,8,-4,0,-11
COCc1c(C(=O)OCC(=O)N2c3ccccc3NC(=O)C2(C)C)oc2ccccc12,-10,13,-12,4,15,27*
CC(=O)Nc1ccc(OCC(=O)c2ccc(C)cc2C)cc1,-3,0,3,3,3,2
CC(OC(=O)CCCN=C1NS(=O)(=O)c2ccccc21)C(=O)N(C)c1ccccc1 (stereo not drawn),1,3,2,-1,2,-12
C1CCC(C(CC2CCCCN2)C2CCCCC2)CC1 (stereo not drawn),-15,14,-17,2,11,35*!
CC(NC(=O)CCc1nnc(CCCc2ccccc2)o1)c1ccccc1 (stereo not drawn),0,5,-8,-4,0,4
CCCNC(=O)CN(c1ccccc1)S(=O)(=O)c1ccc(OC)c(OC)c1,7,-12,7,-1,3,-13
O=C(CN1CCN(c2ccccc2)CC1)Nc1ccc2c(c1)CCC2,21*,-5,0,-3,1,-6
C[C@H](NC(=O)c1nc[nH]c1C(=O)NCC(=O)OCc1ccccc1)c1ccccc1,-14,13,-32,3,24,28*
O=C(COC(=O)CNC(=O)c1cccs1)Nc1ccc(C(F)(F)F)cc1[N+](=O)[O-],2,-5,8,0,6,0
O=C(NC1CCCC1)C1c2ccccc2OCC(=O)N1Cc1ccc2c(c1)OCO2 (stereo not drawn),7,0,-1,-6,1,4
COc1cccc(CN(C)C(=O)COc2cccc3c2OC(C)(C)C3)c1OC,22*,-4,-4,2,5,-8
CN(C(=O)CN1C(=O)/C(=C/c2ccc(F)cc2)SC1=S)C1CCS(=O)(=O)C1 (stereo not drawn),8,5,9,-1,1,3
COc1ccc(C2=NOC(Cn3nc(C(=O)NCc4ccccc4OC)cc3-c3ccccc3)C2)cc1 (stereo not drawn),-12,20,-37,2,19,30*
SMILES,M4 PAM,M5 antag,CHRM5 PAM,M5 ag,CHRM4 agonist,CHRM4 antagonist
CC(C)NC(=O)c1ccc2c(=O)n(C3CCCC3)c(=S)[nH]c2c1,7,-1,1,-2,0,4
COc1ccc(NC(=O)/C(Cl)=C(/Cl)S(=O)Cc2ccc(Cl)cc2)cn1 (stereo not drawn),-4,23,-2,-1,4,30*
CCOc1cc(CNCc2ccccc2)ccc1OCc1ccc(Cl)cc1,-15,26,-13,12,34*,28*
C[N+]1(C)CCC(=C2c3ccccc3CC(=O)c3sccc32)CC1,-29,77*,-17,-8,0,80*
CC(=O)OCCn1c2nc(=O)[nH]c(=O)c-2nc2cc(C)c(C)cc21,-18,42*,-30,418*,229*,37*
COc1ccc(Nc2ncc(C(=O)N3CCC(C(N)=O)CC3)c3ccccc23)cc1,-6,10,5,-3,0,5
C[C@@H]1CC=C[C@H]2[C@H]1C(=O)N(Cc1ccccc1)[C@H]2c1ccc2ccccc2c1Br,2,0,22*,1,0,-8
Cc1cc(C)n2nc(SCC(=O)N3CCC(C)CC3)nc2n1,1,19,3,-1,1,0
O=C(CCc1nnc2n(Cc3ccc(Cl)cc3)c(=O)c3ccccc3n12)NCCN1CCCC1,-9,4,0,-6,-2,8
O=C(c1ccco1)N1CCCN(Cc2nc(Cc3ccccc3)no2)CC1,6,-4,8,-10,1,-10
Cc1occc1C(=O)Nc1ccc(Br)cc1F,7,-6,30*,-3,0,4
CCOC(=O)[C@H]1[C@H]2COc3ccccc3[C@@H]2N2C(=O)c3cc(OC)c(OC)cc3NC(=O)[C@@]12C,-3,11,1,0,1,35*
C[N+]1(C)CC[C@H](OC(=O)[C@@](O)(c2ccccc2)C2CCCC2)C1,-18,99*,-18,-1,0,99*
CCN(CC)CCNC(=O)c1ccc(NC(=O)c2cccc(S(=O)(=O)N(C)C3CCCCC3)c2)cc1,-16,98*,-40,-10,1,98*
COc1ccc(NS(=O)(=O)c2cccc(C(=O)OCC(=O)Nc3cc(C)on3)c2)cc1,8,0,-5,5,5,9
CCC(=O)N1Cc2cc(C(=O)Nc3nccs3)nc(-c3cccc(-c4ccccc4OC)c3)c2[C@H]1CCO,-11,8,-22,6,23,27*
